Results: ChEMBL document CHEMBL1687736, “Identification and biochemical characterization of small-molecule inhibitors of Clostridium botulinum neurotoxin serotype A” (Antimicrob Agents Chemother, 2009)
Active and inactive are the calls of the source. The rule behind the calls is not given here.

Legend:
[1] = biological target: Botulinum neurotoxin type A (Clostridium botulinum) (UniProt P0DPI0); test: Inhibition of protease activity of recombinant full-length Clostridium botulinum BoNT/A light chain at 20 uM after 5 mins by HPLC-based assay
Method in brief: (§1)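 Full-length recombinant BoNT/A LC (110-140 nM) with 0.8 mM SNAP-25 17-mer peptide in 50 mM HEPES pH 7.3. Compound was added from DMSO stock without preincubation, then LC, 5 min at 37°C. TFA stop, reverse-phase HPLC. Percent inhibition came from substrate cleaved with versus without compound; the 20 µM data are means ± SD of two independent assays.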

[2] = biological target: Botulinum neurotoxin type A (Clostridium botulinum) (UniProt P0DPI0); test: Inhibition of protease activity of recombinant full-length Clostridium botulinum BoNT/A light chain at 200 uM after 5 mins by HPLC-based assay; method in brief: as §1
[3] = Cytotoxicity against mouse Neuro2a cells at >= 10 uM; format: cell-based; conditions: n2a
[4] = biological target: Botulinum neurotoxin type A (Clostridium botulinum) (UniProt P0DPI0); test: Inhibition of Clostridium botulinum BoNT/A light chain-mediated SNAP-25 cleavage in mouse Neuro2a cells at 15 uM after 30 mins by Western blotting; format: cell-based
[5] = Inhibition of zinc carboxypeptidase A at up to 20 uM
Method in brief: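 Carboxypeptidase A kit plate assay: CPA with compounds from DMSO at various concentrations, 5 min at 25°C, then stop solution and absorbance read at 350 nm. Percent inhibition was taken versus CPA with DMSO; potato tuber CPA inhibitor served as control. Two independent determinations, each in triplicate.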

[6] = biological target: Botulinum neurotoxin type A (Clostridium botulinum) (UniProt P0DPI0); test: Inhibition of Clostridium botulinum BoNT/A-mediated neuromuscular block in CD1 mouse phrenic nerve hemidiaphragm assessed as time required to 50% loss of twitch tension at 20 uM after 15 to 20 mins
[7] = biological target: T1, Botulinum neurotoxin type A (Clostridium botulinum, UniProt P0DPI0); test: Inhibition of protease activity of recombinant full-length Clostridium botulinum BoNT/A light chain after 5 mins by HPLC-based assay
Method in brief: (§2)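 Recombinant BoNT/A light chain, full-length at 140 nM or truncated (residues 1-425) at 620 nM final, with 0.8 mM 17-mer SNAP-25 (187-203) peptide in 50 mM HEPES pH 7.3. Inhibitor was added from DMSO at nine concentrations, then 5 min at 37°C. Stopped with 0.7% TFA, cleavage quantified by reverse-phase HPLC, and IC50 derived by log-probit analysis.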

[8] = biological target: T2, Botulinum neurotoxin type B (Clostridium botulinum) (UniProt P10844); test: Inhibition of protease activity of recombinant full-length Clostridium botulinum BoNT/B light chain at 20 uM after 5 mins by HPLC-based assay
T2 sequence (whole entry): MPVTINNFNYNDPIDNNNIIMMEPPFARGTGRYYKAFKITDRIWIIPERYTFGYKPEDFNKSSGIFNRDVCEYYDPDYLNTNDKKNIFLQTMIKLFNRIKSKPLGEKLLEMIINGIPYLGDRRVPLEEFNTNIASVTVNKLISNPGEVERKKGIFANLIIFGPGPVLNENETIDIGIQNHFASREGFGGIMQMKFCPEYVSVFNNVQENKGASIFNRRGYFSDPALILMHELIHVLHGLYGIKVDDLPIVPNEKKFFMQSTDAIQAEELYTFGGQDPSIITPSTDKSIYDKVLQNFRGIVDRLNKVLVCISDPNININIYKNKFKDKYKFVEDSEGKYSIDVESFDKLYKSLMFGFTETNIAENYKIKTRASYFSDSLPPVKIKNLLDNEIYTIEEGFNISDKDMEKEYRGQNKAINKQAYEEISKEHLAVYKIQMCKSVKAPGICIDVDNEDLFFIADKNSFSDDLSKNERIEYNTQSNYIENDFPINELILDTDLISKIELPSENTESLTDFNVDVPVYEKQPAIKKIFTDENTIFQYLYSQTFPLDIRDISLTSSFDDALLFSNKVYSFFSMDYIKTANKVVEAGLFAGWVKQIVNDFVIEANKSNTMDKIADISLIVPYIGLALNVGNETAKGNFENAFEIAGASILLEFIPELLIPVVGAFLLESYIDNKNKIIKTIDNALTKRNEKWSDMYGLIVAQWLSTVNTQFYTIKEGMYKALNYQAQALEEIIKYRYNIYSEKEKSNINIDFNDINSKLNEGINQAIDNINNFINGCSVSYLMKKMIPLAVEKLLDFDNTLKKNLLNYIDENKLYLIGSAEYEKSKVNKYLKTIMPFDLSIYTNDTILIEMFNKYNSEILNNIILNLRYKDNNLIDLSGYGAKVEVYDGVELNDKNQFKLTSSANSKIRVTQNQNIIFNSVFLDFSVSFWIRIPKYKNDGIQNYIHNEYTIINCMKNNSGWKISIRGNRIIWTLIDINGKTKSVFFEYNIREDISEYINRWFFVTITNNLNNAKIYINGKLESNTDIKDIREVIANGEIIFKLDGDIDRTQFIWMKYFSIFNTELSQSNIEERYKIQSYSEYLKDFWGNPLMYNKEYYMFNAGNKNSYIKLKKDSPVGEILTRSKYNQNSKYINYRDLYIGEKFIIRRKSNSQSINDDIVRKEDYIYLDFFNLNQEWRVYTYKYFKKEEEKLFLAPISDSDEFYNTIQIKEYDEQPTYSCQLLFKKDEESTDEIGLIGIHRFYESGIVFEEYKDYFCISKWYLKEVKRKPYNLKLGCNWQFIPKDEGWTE
Method in brief: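 Recombinant BoNT/B LC (30-40 nM) with 0.4 mM 35-mer human VAMP-2 (60-94) peptide, 1 mM DTT, 50 mM HEPES pH 7.3. Compound was added at 20 µM final without preincubation, then 5 min at 37°C. TFA stop, reverse-phase HPLC quantification of cleavage. Means ± SD of two independent assays.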

[9] = biological target: Botulinum neurotoxin type A (Clostridium botulinum) (UniProt P0DPI0); test: Inhibition of Clostridium botulinum BoNT/A light chain-mediated SNAP-25 cleavage in mouse Neuro2a cells at 10 uM after 30 mins by Western blotting; format: cell-based
[10] = biological target: T1, Botulinum neurotoxin type A; test: Inhibition of protease activity of recombinant Clostridium botulinum BoNT/A (1 to 425) light chain after 5 mins by HPLC-based assay; method in brief: as §2
[11] = biological target: Botulinum neurotoxin type A (Clostridium botulinum) (UniProt P0DPI0); test: Inhibition of Clostridium botulinum BoNT/A-mediated neuromuscular block in CD1 mouse phrenic nerve hemidiaphragm assessed as time required to 50% loss of twitch tension at 10 uM after 15 to 20 mins
[12] = biological target: Botulinum neurotoxin type A (Clostridium botulinum) (UniProt P0DPI0); test: Inhibition of Clostridium botulinum BoNT/A-mediated neuromuscular block in CD1 mouse phrenic nerve hemidiaphragm assessed as time required to 50% loss of twitch tension at 5 uM after 15 to 20 mins
[13] = biological target: Botulinum neurotoxin type A (Clostridium botulinum) (UniProt P0DPI0); test: Inhibition of Clostridium botulinum BoNT/A-mediated neuromuscular block in CD1 mouse phrenic nerve hemidiaphragm assessed as time required to 50% loss of twitch tension at 0.5 uM after 15 to 20 mins
[14] = biological target: T1, Botulinum neurotoxin type A; test: Binding affinity to Clostridium botulinum BoNT/A

T1 sequence (P0DPI0 2-448 limits assumed): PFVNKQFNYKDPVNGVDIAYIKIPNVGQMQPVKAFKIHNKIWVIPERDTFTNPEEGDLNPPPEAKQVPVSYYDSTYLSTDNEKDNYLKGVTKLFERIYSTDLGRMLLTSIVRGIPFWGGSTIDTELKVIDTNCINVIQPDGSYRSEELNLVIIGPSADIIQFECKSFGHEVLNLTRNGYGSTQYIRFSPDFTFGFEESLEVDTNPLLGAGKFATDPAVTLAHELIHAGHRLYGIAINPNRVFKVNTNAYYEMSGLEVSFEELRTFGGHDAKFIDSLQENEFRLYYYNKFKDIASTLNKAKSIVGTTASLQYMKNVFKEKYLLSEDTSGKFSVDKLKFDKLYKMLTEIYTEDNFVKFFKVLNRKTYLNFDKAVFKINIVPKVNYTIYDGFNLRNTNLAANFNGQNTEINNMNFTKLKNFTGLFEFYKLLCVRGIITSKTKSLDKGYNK
Botulinum neurotoxin type A (Clostridium botulinum), sequence (P0DPI0 2-448 limits assumed): as above

## Cc1ccc(NC(=O)/C(CC(=O)c2sc(Nc3ccccc3Cl)nc2C)=N/Nc2ccc([N+](=O)[O-])cc2[N+](=O)[O-])c(C)c1
[1]
  inhibition: 51%
[2]
  inhibition: 85%

## Cc1ccc([N+](=O)[O-])cc1NC(=O)NNC(=O)CNC(=O)NCc1ccco1
[1]
  inhibition: 52%
[2]
  inhibition: 75%

## O=C1c2ccccc2C(=O)N1CNc1ccccc1/C(=N/Nc1ccc([N+](=O)[O-])cc1[N+](=O)[O-])c1ccccc1
[1]
  inhibition: 49%
[2]
  inhibition: 82%

## O=[N+]([O-])c1ccc(NCCNc2ccc([N+](=O)[O-])cc2)cc1
[1]
  inhibition: 44%
[2]
  inhibition: 80%

## O=[N+]([O-])c1cccc(CN(Cc2cccc([N+](=O)[O-])c2O)c2ccccc2)c1O
[1]
  inhibition: 37%
[2]
  inhibition: 75%

## O=[N+]([O-])c1ccc(NC(c2ccccc2)c2ccc3cccnc3c2O)cc1 (racemic)
[3]
  Activity: Toxic
[1]
  inhibition: 52%
[2]
  inhibition: 87%

## Oc1c(C(Nc2cccc3cccnc23)c2ccccc2)ccc2cccnc12 (racemic)
[4]
  Activity: Active
[5]
  Activity: inactive
[6]
  TIME: 1.09 h
[2]
  inhibition: 91.9%
[7]
  IC50: 3200 nM
[8]
  inhibition: 6.9%
[9]
  inhibition: 66%
[10]
  IC50: 3900 nM

## Oc1c(C(Nc2ccccn2)c2ccccc2)ccc2cccnc12 (racemic)
[4]
  Activity: Active
[5]
  Activity: inactive
[11]
  TIME: 4.44 h
[7]
  IC50: 1600 nM
[8]
  inhibition: 8.8%
[9]
  inhibition: Active
[10]
  IC50: 1500 nM

## Oc1c(C(Nc2cccnc2)c2ccc(C(F)(F)F)cc2)ccc2cccnc12 (racemic)
[4]
  Activity: Active
[12]
  TIME: 3.6 h
[5]
  Activity: inactive
[2]
  inhibition: 92.7%
[7]
  IC50: 4700 nM
[8]
  inhibition: 30.2%
[9]
  inhibition: Active
[10]
  IC50: 5000 nM

## Oc1c(C(Nc2cccnc2)c2ccccc2F)ccc2cccnc12 (racemic)
[4]
  Activity: Active
[5]
  Activity: inactive
[11]
  TIME: 4.68 h
[2]
  inhibition: 92.8%
[7]
  IC50: 3900 nM
[8]
  inhibition: 16.8%
[9]
  inhibition: 68%
[10]
  IC50: 2400 nM

## CCOc1ccc(C(Nc2cccnc2)c2cc(Cl)c3cccnc3c2O)cc1 (racemic)
[4]
  Activity: Active
[5]
  Activity: inactive
[13]
  TIME: 4.52 h
[2]
  inhibition: 96.2%
[7]
  IC50: 2100 nM
[8]
  inhibition: 31.2%
[9]
  inhibition: Active
[10]
  IC50: 1600 nM

## CC(CO)(Nc1ccc([N+](=O)[O-])cc1[N+](=O)[O-])C(=O)O (racemic)
[1]
  inhibition: 29%
[2]
  inhibition: 65%

## Ac-CRATKML-NH2
[14]
  Ki: 1900 nM
[6]
  Activity: inactive
  TIME: 0.878 h
